{"source": "ChEMBL document CHEMBL1671715", "about": "“Depolarization, bacterial membrane composition, and the antimicrobial action of ceragenins” (2010)", "key": {"[1]": {"test_system": "Escherichia coli", "test": "Induction of outer membrane permeabilization of Escherichia coli ML-35p by nitrocefin permeation based spectrophotometric assay", "format": "functional, organism-based", "in_short": "(§1)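 E. coli ML-35p grown overnight in TSB at 37°C, washed three times in 10 mM phosphate/0.1 M NaCl, pH 7.4. Diluted to 10^6 CFU/ml in the same buffer with 300 μg/ml TSB. Ceragenin or melittin 0–100 μg/ml, in duplicate. Outer membrane: 30 μM nitrocefin, A486. Inner membrane: 2.5 mM ONPG, A420. Read every 2 min for 60 min at 37°C with shaking.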"}, "[2]": {"test_system": "Escherichia coli", "test": "Induction of inner membrane permeabilization of Escherichia coli ML-35p at 100 ug/ml by ONPG hydrolysis based spectrophotometric assay"}, "[3]": {"test_system": "Bacillus cereus", "test": "Bactericidal activity against Bacillus cereus ATCC 11778 with lipid composition of 43% phosphatidylethanolamine, 40% phosphatidylglycerol and 17% cardiolipin by broth microdilution method", "format": "functional", "in_short": "(§2)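 Cells were incubated 24 h with incrementally varied ceragenin concentrations, then plated on tryptic soy agar. MBC is the lowest concentration completely eradicating bacteria (detection limit 10 CFU/ml).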"}, "[4]": {"test_system": "Escherichia coli", "test": "Bactericidal activity against Escherichia coli ATCC 25922 with lipid composition of […], 15% phosphatidylglycerol and 5% cardiolipin by broth microdilution method", "format": "functional", "in_short": "(§3)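 MBC by broth microdilution in the Gram-negative depolarization buffer (20 mM glucose, 5 mM HEPES, pH 7.3). Cells were incubated 24 h with incrementally varied ceragenin concentrations and plated on tryptic soy agar. MBC is the lowest concentration completely eradicating bacteria (detection limit 10 CFU/ml).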"}, "[5]": {"test_system": "Klebsiella pneumoniae", "test": "Bactericidal activity against Klebsiella pneumoniae ATCC 13883 with lipid composition of 82% phosphatidylethanolamine, 5% phosphatidylglycerol and 6% cardiolipin by broth microdilution method", "format": "functional", "in_short": "as §3"}, "[6]": {"test_system": "Staphylococcus epidermidis", "test": "Bactericidal activity against Staphylococcus epidermidis ATCC 35984 with lipid composition of 0% phosphatidylethanolamine, 90% phosphatidylglycerol and 1% cardiolipin by broth microdilution method", "format": "functional", "in_short": "as §2"}, "[7]": {"test_system": "Staphylococcus aureus", "test": "Bactericidal activity against methicillin-resistant Staphylococcus aureus ATCC BAA-41 with lipid composition of 0% phosphatidylethanolamine, 57% phosphatidylglycerol and 19% cardiolipin by broth microdilution method", "format": "functional", "in_short": "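Cells were incubated 24 h with stepwise-varied ceragenin concentrations, then each sample was plated on tryptic soy agar. MBC was taken as the lowest concentration giving complete kill (detection limit 10 CFU/ml).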"}, "[8]": {"test_system": "Klebsiella pneumoniae", "test": "Induction of outer membrane permeabilization of Klebsiella pneumoniae ATCC 13883 at MBC by DiS-C2 dye based fluorimetric assay", "format": "functional, organism-based", "in_short": "(§4)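 Overnight TSB cultures (37°C), washed three times in TSB, then suspended in 20 mM glucose/5 mM HEPES, pH 7.3, at A600 0.085 with 1 μM DiS-C2(5). Equilibrated about 60 min at 37°C to a stable baseline. EDTA or ceragenin added; fluorescence (ex 600/em 660 nm) read every 30 s with stirring at 37°C. A fluorescence drop indicates outer-membrane permeabilization and dye uptake.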"}, "[9]": {"test_system": "Enterococcus faecalis", "test": "Bactericidal activity against Enterococcus faecalis ATCC 29212 with lipid composition of 0% phosphatidylethanolamine, 27% phosphatidylglycerol and 19% cardiolipin by broth microdilution method", "format": "functional", "in_short": "as §2"}, "[10]": {"test_system": "Pseudomonas aeruginosa", "test": "Bactericidal activity against Pseudomonas aeruginosa ATCC 27852 with lipid composition of 60% phosphatidylethanolamine, 21% phosphatidylglycerol and 11% cardiolipin by broth microdilution method", "format": "functional", "in_short": "as §3"}, "[11]": {"test_system": "Staphylococcus aureus", "test": "Induction of cytoplasmic membrane depolarization in Staphylococcus aureus ATCC BAA-41 with lipid composition of 0% phosphatidylethanolamine, 57% phosphatidylglycerol and 19% cardiolipin at MBC by DiS-C2 dye based fluorimetric assay", "format": "functional", "in_short": "(§5)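 Overnight TSB cultures (37°C) were washed three times in 250 mM sucrose, 5 mM MgSO4, 10 mM K phosphate, pH 7.0, and diluted to A600 0.085 with 1 μM DiS-C2(5). Dye loaded 7 min at room temperature, then 7 min at 37°C. Ceragenin added with stirring at 37°C; fluorescence (ex 600/em 660 nm) read every 30 s. Depolarization at 330 s is expressed as % of the maximal fluorescence increase at 4× MBC.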"}, "[12]": {"test_system": "Staphylococcus aureus", "test": "Induction of cytoplasmic membrane depolarization in Staphylococcus aureus ATCC 25923 with lipid composition of 0% phosphatidylethanolamine, 57% phosphatidylglycerol and 19% cardiolipin at MBC by DiS-C2 dye based fluorimetric assay", "format": "functional", "in_short": "as §5"}, "[13]": {"test_system": "Enterococcus faecalis", "test": "Induction of cytoplasmic membrane depolarization in Enterococcus faecalis ATCC 29212 with lipid composition of 0% phosphatidylethanolamine, 27% phosphatidylglycerol and 19% cardiolipin at MBC by DiS-C2 dye based fluorimetric assay", "format": "functional", "in_short": "as §5"}, "[14]": {"test_system": "Escherichia coli", "test": "Induction of outer membrane permeabilization of Escherichia coli ATCC 25922 at MBC by DiS-C2 dye based fluorimetric assay", "format": "functional, organism-based", "in_short": "as §4"}, "[15]": {"test_system": "Staphylococcus aureus", "test": "Bactericidal activity against Staphylococcus aureus ATCC 25923 with lipid composition of 0% phosphatidylethanolamine, 67% phosphatidylglycerol and 19% cardiolipin by broth microdilution method", "format": "functional", "conditions": "in the assay text read “57% phosphatidylglycerol” for “67% phosphatidylglycerol”", "in_short": "as §2"}, "[16]": {"test_system": "Paenibacillus polymyxa", "test": "Bactericidal activity against Bacillus polymyxa ATCC 21830 with lipid composition of 60% phosphatidylethanolamine, 3% phosphatidylglycerol and 8% cardiolipin by broth microdilution method", "format": "functional", "in_short": "as §2"}, "[17]": {"test_system": "Paenibacillus polymyxa", "test": "Induction of cytoplasmic membrane depolarization in Bacillus polymyxa ATCC 21830 with lipid composition of 60% phosphatidylethanolamine, 3% phosphatidylglycerol and 8% cardiolipin at MBC by DiS-C2 dye based fluorimetric assay", "format": "functional", "in_short": "as §5"}, "[18]": {"test_system": "Bacillus cereus", "test": "Induction of cytoplasmic membrane depolarization in Bacillus cereus ATCC 11778 with lipid composition of 43% phosphatidylethanolamine, 40% phosphatidylglycerol and 17% cardiolipin at MBC by DiS-C2 dye based fluorimetric assay", "format": "functional", "in_short": "as §5"}, "[19]": {"test_system": "Staphylococcus epidermidis", "test": "Induction of cytoplasmic membrane depolarization in Staphylococcus epidermidis ATCC 35984 with lipid composition of 0% phosphatidylethanolamine, 90% phosphatidylglycerol and 1% cardiolipin at MBC by DiS-C2 dye based fluorimetric assay", "format": "functional", "in_short": "as §5"}, "[20]": {"test_system": "Escherichia coli", "test": "Induction of inner membrane permeabilization of Escherichia coli ML-35p by ONPG hydrolysis based spectrophotometric assay", "format": "functional, organism-based", "in_short": "as §1"}}, "note": "The source made the active and inactive calls. The rule behind the calls is not given here."}
{"compound": "CC[C@H](C)[C@H](NC(=O)CN)C(=O)NCC(=O)N[C@@H](C)C(=O)N[C@H](C(=O)N[C@@H](CC(C)C)C(=O)N[C@@H](CCCCN)C(=O)N[C@H](C(=O)N[C@@H](CC(C)C)C(=O)N[C@H](C(=O)N[C@H](C(=O)NCC(=O)N[C@@H](CC(C)C)C(=O)N1CCC[C@H]1C(=O)N[C@@H](C)C(=O)N[C@@H](CC(C)C)C(=O)N[C@H](C(=O)N[C@@H](CO)C(=O)N[C@@H](Cc1c[nH]c2ccccc12)C(=O)N[C@H](C(=O)N[C@@H](CCCCN)C(=O)N[C@@H](CCCNC(=N)N)C(=O)N[C@@H](CCCCN)C(=O)N[C@@H](CCCNC(=N)N)C(=O)N[C@@H](CCC(N)=O)C(=O)N[C@@H](CCC(N)=O)C(N)=O)[C@@H](C)CC)[C@@H](C)CC)[C@@H](C)O)[C@@H](C)O)C(C)C)C(C)C", "values": [{"measurement": "Activity", "setting": "[1]", "result": "Active"}]}
{"compound": "C[C@H](CCCO)[C@H]1CC[C@H]2[C@@H]3[C@H](OCCCN)C[C@@H]4C[C@H](OCCCN)CC[C@]4(C)[C@H]3C[C@H](OCCCN)[C@]12C", "values": [{"measurement": "Activity", "setting": "[2]", "result": "inactive"}, {"measurement": "MBC", "setting": "[3]", "result": 7, "unit": "µg/mL"}, {"measurement": "MBC", "setting": "[4]", "result": 10, "unit": "µg/mL"}, {"measurement": "MBC", "setting": "[5]", "result": 12.5, "unit": "µg/mL"}, {"measurement": "MBC", "setting": "[6]", "result": 12, "unit": "µg/mL"}, {"measurement": "MBC", "setting": "[7]", "result": 19, "unit": "µg/mL"}, {"measurement": "Activity", "setting": "[8]", "result": "Active"}, {"measurement": "MBC", "setting": "[9]", "result": 50, "unit": "µg/mL"}, {"measurement": "MBC", "setting": "[10]", "result": 12, "unit": "µg/mL"}, {"measurement": "Activity", "setting": "[11]", "result": 39, "unit": "%"}, {"measurement": "Activity", "setting": "[12]", "result": 82.8, "unit": "%"}, {"measurement": "Activity", "setting": "[13]", "result": 80.6, "unit": "%"}, {"measurement": "Activity", "setting": "[14]", "result": "Active"}, {"measurement": "MBC", "setting": "[15]", "result": 35, "unit": "µg/mL"}, {"measurement": "Activity", "setting": "[1]", "result": "Dose-dependent effect"}, {"measurement": "MBC", "setting": "[16]", "result": 15, "unit": "µg/mL"}, {"measurement": "Activity", "setting": "[17]", "result": 96.6, "unit": "%"}, {"measurement": "Activity", "setting": "[18]", "result": 84.7, "unit": "%"}, {"measurement": "Activity", "setting": "[19]", "result": 60.1, "unit": "%"}]}
{"compound": "CCCCCCCCNCCC[C@@H](C)[C@H]1CC[C@H]2[C@@H]3[C@H](OCCCN)C[C@@H]4C[C@H](OCCCN)CC[C@]4(C)[C@H]3C[C@H](OCCCN)[C@]12C", "values": [{"measurement": "MBC", "setting": "[3]", "result": 1, "unit": "µg/mL"}, {"measurement": "MBC", "setting": "[4]", "result": 1.5, "unit": "µg/mL"}, {"measurement": "MBC", "setting": "[5]", "result": 2.5, "unit": "µg/mL"}, {"measurement": "MBC", "setting": "[6]", "result": 1, "unit": "µg/mL"}, {"measurement": "MBC", "setting": "[7]", "result": 2, "unit": "µg/mL"}, {"measurement": "MBC", "setting": "[9]", "result": 5.5, "unit": "µg/mL"}, {"measurement": "MBC", "setting": "[10]", "result": 3.5, "unit": "µg/mL"}, {"measurement": "Activity", "setting": "[11]", "result": 45.8, "unit": "%"}, {"measurement": "Activity", "setting": "[12]", "result": 41.5, "unit": "%"}, {"measurement": "Activity", "setting": "[13]", "result": 74, "unit": "%"}, {"measurement": "MBC", "setting": "[15]", "result": 2.5, "unit": "µg/mL"}, {"measurement": "Activity", "setting": "[1]", "result": "Dose-dependent effect"}, {"measurement": "MBC", "setting": "[16]", "result": 2.5, "unit": "µg/mL"}, {"measurement": "Activity", "setting": "[20]", "result": "Active"}, {"measurement": "Activity", "setting": "[17]", "result": 88.4, "unit": "%"}, {"measurement": "Activity", "setting": "[18]", "result": 86.7, "unit": "%"}, {"measurement": "Activity", "setting": "[19]", "result": 25, "unit": "%"}]}
{"compound": "C[C@H](CCCNCCCNCCCN)[C@H]1CC[C@H]2[C@@H]3[C@H](OCCCN)C[C@@H]4C[C@H](OCCCN)CC[C@]4(C)[C@H]3C[C@H](OCCCN)[C@]12C", "values": [{"measurement": "Activity", "setting": "[2]", "result": "inactive"}, {"measurement": "MBC", "setting": "[3]", "result": 7, "unit": "µg/mL"}, {"measurement": "MBC", "setting": "[6]", "result": 2.5, "unit": "µg/mL"}, {"measurement": "MBC", "setting": "[7]", "result": 28, "unit": "µg/mL"}, {"measurement": "MBC", "setting": "[9]", "result": 280, "unit": "µg/mL"}, {"measurement": "Activity", "setting": "[11]", "result": 15.3, "unit": "%"}, {"measurement": "Activity", "setting": "[12]", "result": 39.8, "unit": "%"}, {"measurement": "Activity", "setting": "[13]", "result": 77.2, "unit": "%"}, {"measurement": "MBC", "setting": "[15]", "result": 49, "unit": "µg/mL"}, {"measurement": "Activity", "setting": "[1]", "result": "Dose-dependent effect"}, {"measurement": "MBC", "setting": "[16]", "result": 2.5, "unit": "µg/mL"}, {"measurement": "Activity", "setting": "[17]", "result": 39.6, "unit": "%"}, {"measurement": "Activity", "setting": "[18]", "result": 79.7, "unit": "%"}, {"measurement": "Activity", "setting": "[19]", "result": 26.3, "unit": "%"}]}
